Published values pooled from the literature.
Each line is one published result; the experiments were not run side by side.

Compound | assay | system | setting | solubility
Cc1c(C(=O)O)ccc2c3n(nc12)[C@@H]1[C@H](C3)N(CC2CC2)[C@@]2(C(=O)Nc3cc(Cl)ccc32)[C@H]1c1cccc(Cl)c1F | – | FaSSIF | – | 50 µg/mL
Cc1cccn2c(=O)c3cc(C(=O)N[C@@H](C)c4ccccc4)c(N)[n+](CCOCCO)c3nc12 | – | PBS | – | > 20 µM
Cn1cnc2ccc(Nc3c(F)ccc(NS(=O)(=O)N4CC(F)C4)c3Cl)c(Cl)c2c1=O | – | FaSSIF | pH 6.91 | 13 µg/mL
Cc1noc(C)c1CC(=O)N1CCOc2c(cc(-c3cccc(Cl)c3)cc2OCC2CCCN(C)C2)C1 (stereo not drawn) | – | water | – | 75 µM
Cn1cncc1[C@@](N)(c1ccc(Cl)cc1)c1ccc2c(c1)c(-c1cccc(Cl)c1)cc(=O)n2C | – | water | pH 7.6, 25 °C | 0.12 µg/mL
N=C(N)NCCC[C@H](NC(=O)[C@@H](NC(=O)[C@H](Cc1cscn1)NC(=O)CCc1ccccc1)C1CCCCC1)C(=O)c1nc2ccccc2s1 | – | PBS | 90 min, pH 7.4 | > 10 µM
CC(=Nc1ccc(N=Cc2cnccn2)cc1)N(C)C | shake flask | PBS | 24 h, pH 7.4, 25 °C | ~20 µg/mL
CC(=O)C(C)n1c(CN2CCN(c3cccc(Cl)c3)CC2)nc2c1c(=O)n(C)c(=O)n2C (stereo not drawn) | – | PBS | – | > 20 µM
Oc1ccccc1/C=N/c1c(-c2ccccc2)nc2ccc(Cl)cn12 | – | aqueous buffer | pH 7 | 125 µg/mL
Cc1ccc(Cn2cc(C(=O)NN)c(=O)c3cc(Oc4ccccc4)ccc32)cc1 | shake flask | PBS | 24 h, pH 6.5, 25 °C | < 5 µM
O=[N+]([O-])c1ccccc1/C=N/c1c(-c2ccccc2)nc2ccc(Cl)cn12 | – | aqueous buffer | pH 7 | < 1 µg/mL
N#C[C@@]12C[C@@H]1[C@@H](n1cnc3c(N[C@@H](C4CCC4)C4CC4)nc(I)nc31)[C@H](O)[C@@H]2O | – | aqueous buffer | pH 7.4 | 50 µg/mL
